pIC50: −log10 of the molar value.
Assays:
[1] = biological target: T1, Histone deacetylase HD2 (Zea mays) (UniProt Q94F81); assay: Inhibitory activity against maize histone deacetylase 2 at 26 uM
T1 sequence (whole entry): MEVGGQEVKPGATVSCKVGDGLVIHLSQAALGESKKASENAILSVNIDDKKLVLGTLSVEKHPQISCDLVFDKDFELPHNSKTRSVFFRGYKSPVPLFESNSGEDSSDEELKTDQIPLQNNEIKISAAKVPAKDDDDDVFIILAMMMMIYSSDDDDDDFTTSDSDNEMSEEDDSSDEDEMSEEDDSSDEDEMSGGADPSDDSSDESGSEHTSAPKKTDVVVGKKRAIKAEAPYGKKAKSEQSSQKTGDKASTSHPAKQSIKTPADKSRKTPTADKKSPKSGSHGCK
In short: (§1)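 Maize HD2 enzyme preincubated at 30 °C, then incubated 30 min with [³H]acetate-prelabeled chicken reticulocyte core histones (10 µL of 2 mg/mL) as substrate. Reaction stopped with 1 M HCl/0.4 M acetate. Released [³H]acetic acid was extracted into ethyl acetate and counted by liquid scintillation. Percent inhibition at one fixed concentration; means of at least three separate experiments. Blank solvent served as negative control.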

[2] = Inhibitory concentration against maize histone deacetylase 1-B (class I HDAC)
[3] = Inhibitory concentration against maize histone deacetylase 1-A (class IIa HDAC)
[4] = biological target: T2, Histone deacetylase HD2 (Zea mays, UniProt Q94F81); assay: Inhibitory concentration against maize histone deacetylase 2
T2 sequence (Q94F81 whole entry): T1 sequence (whole entry)
In short: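 Maize HD2 deacetylase assay using [³H]acetate-prelabeled chicken reticulocyte histones (2 mg/mL, 10 µL) at 30 °C for 30 min. Released tritiated acetic acid was extracted with ethyl acetate after HCl/acetate stop, then scintillation counted. IC50 from triple determinations, given as mean ± SD of at least three experiments.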

[5] = biological target: T1, Histone deacetylase HD2 (Zea mays); details: 22.2 uM
[6] = Selectivity for class IIa HDACs as ratio of IC50 for maize histone deacetylase 1-B and 1-A
In short: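 Maize HD1-B (class I homologue) and HD1-A (class IIa homologue) were each assayed on [³H]acetate-prelabeled chicken reticulocyte histones for 30 min at 30 °C. Released [³H]acetate was extracted with ethyl acetate and scintillation counted. IC50s came from dilutions starting at 40 µM, at least three experiments. Selectivity = IC50(HD1-B)/IC50(HD1-A).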

[7] = biological target: T1, Histone deacetylase HD2 (Zea mays); assay: Inhibitory activity against maize histone deacetylase 2 at 23.6 uM; in short: as §1
[8] = biological target: T1, Histone deacetylase HD2 (Zea mays); assay: Inhibitory activity against maize histone deacetylase 2 at 20.6 uM; in short: as §1
[9] = biological target: T1, Histone deacetylase HD2 (Zea mays); assay: Inhibitory activity against maize histone deacetylase 2 at 24.5 uM; in short: as §1
[10] = biological target: T1, Histone deacetylase HD2 (Zea mays); assay: Inhibitory activity against maize histone deacetylase 2 at 24.8 uM; in short: as §1
[11] = biological target: T1, Histone deacetylase HD2 (Zea mays); assay: Inhibitory activity against maize histone deacetylase 2 at 40 uM; in short: as §1
[12] = biological target: T1, Histone deacetylase HD2 (Zea mays); assay: Inhibitory activity against maize histone deacetylase 2 at 20.2 uM; in short: as §1
[13] = biological target: T1, Histone deacetylase HD2 (Zea mays); assay: Inhibitory activity against maize histone deacetylase 2 at 25.2 uM; in short: as §1
[14] = biological target: T1, Histone deacetylase HD2 (Zea mays); assay: Inhibitory activity against maize histone deacetylase 2 at 20.5 uM; in short: as §1
[15] = biological target: T1, Histone deacetylase HD2 (Zea mays); assay: Inhibitory activity against maize histone deacetylase 2 at 23.7 uM; in short: as §1
[16] = biological target: T1, Histone deacetylase HD2 (Zea mays); assay: Inhibitory activity against maize histone deacetylase 2 at 23.3 uM; in short: as §1
[17] = biological target: T1, Histone deacetylase HD2 (Zea mays); assay: Inhibitory activity against maize histone deacetylase 2 at 21.1 uM; in short: as §1

pIC50 [2]	pIC50 [3]	pIC50 [4]	SI [6]	SMILES	also measured
6.59	6.72			Cn1cc(/C=C/C(=O)c2ccccc2)cc1/C=C/C(=O)NO	inhibition [1]: 92.3%
6.48	8.00	6.70	33	Cn1cc(/C=C/C(=O)c2cccc3ccccc23)cc1/C=C/C(=O)NO	inhibition [5]: 92%
6.77	6.80	6.60		COc1ccccc1C(=O)/C=C/c1cc(/C=C/C(=O)NO)n(C)c1	inhibition [7]: 95.7%
4.50	5.66	4.58	14.4	Cn1cc(/C=C/C(=O)c2ccc(-c3ccccc3)cc2)cc1/C=C/C(=O)NO	inhibition [8]: 34%
6.10	6.10	6.24		COc1ccc(C(=O)/C=C/c2cc(/C=C/C(=O)NO)n(C)c2)cc1	inhibition [7]: 74.2%
5.47	7.00	5.15	34	Cn1cc(/C=C/C(=O)c2ccccc2F)cc1/C=C/C(=O)NO	inhibition [9]: 73.9%
9.40	9.10			CC(/C=C/C(=O)NO)=C\[C@@H](C)C(=O)c1ccc(N(C)C)cc1 [TRICHOSTATIN]	
5.32	6.30		9.6	Cc1ccc(C(=O)/C=C/c2cc(/C=C/C(=O)NO)n(C)c2)cc1	inhibition [10]: 65%
6.01	6.35	5.70	2.2	O=C(CCCCCCC(=O)Nc1ccc([C@H]2O[C@@H](CSc3nc(-c4ccccc4)c(-c4ccccc4)o3)C[C@@H](c3ccc(CO)cc3)O2)cc1)NO [TUBACIN]	inhibition [11]: 92.9%
3.53	4.05	3.75	3.3	Cn1cc(/C=C/C(=O)c2cccc(OC(F)(F)F)c2)cc1/C=C/C(=O)NO	inhibition [12]: 19.5%
	7.40	5.74	45	Cn1cc(/C=C/C(=O)c2ccc3ccccc3c2)cc1/C=C/C(=O)NO	inhibition [13]: 62.9%
6.41	7.22		6.5	Cc1ccccc1C(=O)/C=C/c1cc(/C=C/C(=O)NO)n(C)c1	inhibition [10]: 96%
4.60	4.80	4.45		Cn1cc(/C=C/C(=O)c2ccc(F)cc2)cc1/C=C/C(=O)NO	inhibition [9]: 33.2%
6.24	6.11	6.17		C/C(=C\c1cc(/C=C/C(=O)NO)n(C)c1)C(=O)c1ccccc1	inhibition [10]: 89.9%
6.74	6.68	6.44		Cn1cc(/C=C/C(=O)c2ccccc2Br)cc1/C=C/C(=O)NO	inhibition [14]: 92.4%
4.61	4.69	4.55		Cn1cc(/C=C/C(=O)c2ccc(Br)cc2)cc1/C=C/C(=O)NO	inhibition [14]: 41.7%
6.22	6.41	6.27		COc1cccc(C(=O)/C=C/c2cc(/C=C/C(=O)NO)n(C)c2)c1	inhibition [7]: 78.2%
5.96	5.80	5.68		Cn1cc(/C=C/C(=O)c2cccc(Br)c2)cc1/C=C/C(=O)NO	inhibition [14]: 76.8%
5.35	6.66	6.38	20.4	CC/C(=C\c1cc(/C=C/C(=O)NO)n(C)c1)C(=O)c1ccccc1	inhibition [15]: 93%
4.41	6.66	4.66	176	Cn1cc(/C=C/C(=O)c2cccc(F)c2)cc1/C=C/C(=O)NO	inhibition [9]: 56.5%
4.50	6.36		71.4	Cn1cc(/C=C/C(=O)c2cccc(Cl)c2)cc1/C=C/C(=O)NO	inhibition [16]: 49%
5.60	6.77		14.7	Cc1cccc(C(=O)/C=C/c2cc(/C=C/C(=O)NO)n(C)c2)c1	inhibition [10]: 72%
3.80	5.03	4.31	17.1	Cn1cc(/C=C/C(=O)c2cccc(C(F)(F)F)c2)cc1/C=C/C(=O)NO	inhibition [17]: 46.1%
4.53	4.73			Cn1cc(/C=C/C(=O)c2ccc(Cl)cc2)cc1/C=C/C(=O)NO	inhibition [16]: 45.5%
5.80	7.30		32	Cn1cc(/C=C/C(=O)c2ccccc2Cl)cc1/C=C/C(=O)NO	inhibition [16]: 79.1%
